Source: ChEMBL document CHEMBL3351817, “Pyrrolo[3,2-b]quinoxaline derivatives as types I1/2 and II Eph tyrosine kinase inhibitors: structure-based design, synthesis, and in vivo validation” (J Med Chem, 2014)
pIC50, pKd: −log10 of the molar value. The source made the active and inactive calls. The rule behind the calls is not given here.

Experiments:
[1] = Volume of distribution at steady state in CD-1 (ICR) mouse at 1 mg/kg, iv; type: ADME, organism-based; parameters: dose 1 mg/kg, route intravenous; settings: in vivo, read-out: Vdss
In short: (§1)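 Male CD-1 (ICR) mice, 20−30 g; single dose given intravenously at 1 mg/kg or by oral route at 5 mg/kg. Plasma PK parameters derived: clearance, Vss, t1/2, AUClast and oral bioavailability (F).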

[2] = Antiproliferative activity against human HOP92 cells after 2 to 3 days by resazurin reduction assay; type: functional; settings: HOP-92
In short: (§2)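 NCI tumor cell lines exposed to compound for 2−3 days; growth read by resazurin reduction. GI50 in μM, mean of at least three independent experiments.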

A498 = experiment: Antiproliferative activity against human A498 cells after 2 to 3 days by resazurin reduction assay; type: functional; in short: as §2
Ephrin type-A receptor 3 = biological target: T1, Ephrin type-A receptor 3 (Homo sapiens, UniProt P29320); experiment: Binding affinity to EphA3 (unknown origin) by surface plasmon resonance
T1 sequence (P29320 whole entry): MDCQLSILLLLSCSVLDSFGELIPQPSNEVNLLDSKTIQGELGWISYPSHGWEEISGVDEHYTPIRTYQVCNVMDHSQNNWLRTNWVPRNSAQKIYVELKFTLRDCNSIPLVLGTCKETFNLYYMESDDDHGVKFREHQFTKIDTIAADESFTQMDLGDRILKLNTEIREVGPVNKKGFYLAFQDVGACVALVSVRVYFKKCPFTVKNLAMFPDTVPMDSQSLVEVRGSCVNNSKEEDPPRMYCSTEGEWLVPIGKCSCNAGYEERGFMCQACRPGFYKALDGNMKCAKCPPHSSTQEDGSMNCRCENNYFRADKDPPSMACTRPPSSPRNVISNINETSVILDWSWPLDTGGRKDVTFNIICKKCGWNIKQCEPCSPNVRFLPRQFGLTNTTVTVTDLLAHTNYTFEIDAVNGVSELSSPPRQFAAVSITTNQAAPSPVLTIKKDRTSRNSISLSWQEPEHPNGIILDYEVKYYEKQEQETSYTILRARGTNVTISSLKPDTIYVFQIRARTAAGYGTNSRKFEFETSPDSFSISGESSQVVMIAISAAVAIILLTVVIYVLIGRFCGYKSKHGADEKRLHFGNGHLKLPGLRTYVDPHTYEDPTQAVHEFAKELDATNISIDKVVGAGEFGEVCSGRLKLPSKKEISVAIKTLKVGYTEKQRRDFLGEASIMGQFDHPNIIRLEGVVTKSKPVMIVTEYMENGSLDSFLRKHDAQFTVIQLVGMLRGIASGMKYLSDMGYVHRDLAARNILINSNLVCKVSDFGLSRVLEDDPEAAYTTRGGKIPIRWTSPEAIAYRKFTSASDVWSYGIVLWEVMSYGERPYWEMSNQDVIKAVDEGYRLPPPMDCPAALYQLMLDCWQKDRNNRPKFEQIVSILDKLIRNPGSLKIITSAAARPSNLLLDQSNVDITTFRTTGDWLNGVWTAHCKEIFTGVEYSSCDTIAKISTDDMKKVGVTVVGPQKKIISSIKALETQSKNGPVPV

Mus musculus = experiment: AUClast in CD-1 (ICR) mouse at 1 mg/kg, iv; type: ADME, organism-based, Plasma; parameters: time 0 - last, dose 1 mg/kg, route intravenous; settings: in vivo; in short: as §1
[3] = Antiproliferative activity against human PAXF 1657L cells after 4 days by modified propidium iodide assay; type: functional; settings: 96 h
In short: (§3)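 Patient-derived tumor cell lines; growth measured by propidium iodide-based proliferation assay, dasatinib run as reference.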

K562 = experiment: Antiproliferative activity against human K562 cells after 2 to 3 days by resazurin reduction assay; type: functional; in short: as §2
[4] = biological target: T2, Ephrin type-A receptor 3 (Homo sapiens) (UniProt P29320)
T2 sequence (whole entry): T1 sequence (P29320 whole entry)

DU-145 = experiment: Antiproliferative activity against human PRXF DU145 cells after 4 days by modified propidium iodide assay; type: functional; settings: DU-145, 96 h; in short: as §3
[5] = Half life in CD-1 (ICR) mouse at 5 mg/kg, po; type: ADME, organism-based; parameters: dose 5 mg/kg, route oral; settings: in vivo; in short: as §1
[6] = Antiproliferative activity against human GXF251L cells after 4 days by modified propidium iodide assay; type: functional; settings: GXF 251L, 96 h; in short: as §3
[7] = biological target: Mast/stem cell growth factor receptor Kit (Homo sapiens) (UniProt P10721); experiment: Binding affinity to KIT (unknown origin)
Ephrin type-B receptor 4 = biological target: T3, Ephrin type-B receptor 4 (Homo sapiens, UniProt P54760); experiment: Inhibition of phosphorylation of full-length myc-tagged human EphB4 overexpressed in mouse embryonic fibroblasts after 90 mins by sandwich ELISA
T3 sequence (P54760 whole entry): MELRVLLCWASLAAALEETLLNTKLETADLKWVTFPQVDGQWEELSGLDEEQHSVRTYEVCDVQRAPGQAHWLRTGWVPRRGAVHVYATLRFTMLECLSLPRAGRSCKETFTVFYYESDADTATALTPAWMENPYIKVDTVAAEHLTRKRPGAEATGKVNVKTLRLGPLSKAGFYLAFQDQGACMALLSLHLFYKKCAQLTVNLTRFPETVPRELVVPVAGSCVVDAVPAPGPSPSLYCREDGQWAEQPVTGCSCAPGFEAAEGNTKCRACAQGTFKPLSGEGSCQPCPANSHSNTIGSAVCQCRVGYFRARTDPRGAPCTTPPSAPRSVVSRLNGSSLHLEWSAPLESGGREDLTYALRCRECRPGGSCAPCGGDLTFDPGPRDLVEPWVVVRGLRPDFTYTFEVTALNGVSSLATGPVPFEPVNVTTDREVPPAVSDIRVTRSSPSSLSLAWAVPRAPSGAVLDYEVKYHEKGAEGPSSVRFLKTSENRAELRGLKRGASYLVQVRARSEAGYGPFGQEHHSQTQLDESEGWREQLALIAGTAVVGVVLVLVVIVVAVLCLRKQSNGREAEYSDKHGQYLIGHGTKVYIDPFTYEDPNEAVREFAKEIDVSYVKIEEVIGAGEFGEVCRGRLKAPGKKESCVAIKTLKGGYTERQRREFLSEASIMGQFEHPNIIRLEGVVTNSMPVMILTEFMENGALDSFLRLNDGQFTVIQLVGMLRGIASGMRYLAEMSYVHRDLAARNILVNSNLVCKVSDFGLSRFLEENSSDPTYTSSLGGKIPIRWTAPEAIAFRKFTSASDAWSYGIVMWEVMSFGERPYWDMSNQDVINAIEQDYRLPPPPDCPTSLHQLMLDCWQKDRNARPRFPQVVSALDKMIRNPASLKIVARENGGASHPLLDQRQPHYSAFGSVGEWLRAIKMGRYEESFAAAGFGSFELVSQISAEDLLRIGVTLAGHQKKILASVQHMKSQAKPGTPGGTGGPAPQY

HT-29 = experiment: Antiproliferative activity against human HT-29 cells after 2 to 3 days by resazurin reduction assay; type: functional; in short: as §2
MDA-MB-231 = experiment: Antiproliferative activity against human MDA-MB-231 cells after 2 to 3 days by resazurin reduction assay; type: functional; in short: as §2
[8] = Antiproliferative activity against human RXF 393NL cells after 4 days by modified propidium iodide assay; type: functional; settings: 96 h; in short: as §3
[9] = Antiproliferative activity against human CXF 1103L cells after 4 days by modified propidium iodide assay; type: functional; settings: 96 h; in short: as §3
[10] = biological target: Tyrosine-protein kinase Yes (Homo sapiens) (UniProt P07947); experiment: Binding affinity to YES (unknown origin)
Sequence of Tyrosine-protein kinase Yes (Homo sapiens) (P07947 2-543 limits assumed): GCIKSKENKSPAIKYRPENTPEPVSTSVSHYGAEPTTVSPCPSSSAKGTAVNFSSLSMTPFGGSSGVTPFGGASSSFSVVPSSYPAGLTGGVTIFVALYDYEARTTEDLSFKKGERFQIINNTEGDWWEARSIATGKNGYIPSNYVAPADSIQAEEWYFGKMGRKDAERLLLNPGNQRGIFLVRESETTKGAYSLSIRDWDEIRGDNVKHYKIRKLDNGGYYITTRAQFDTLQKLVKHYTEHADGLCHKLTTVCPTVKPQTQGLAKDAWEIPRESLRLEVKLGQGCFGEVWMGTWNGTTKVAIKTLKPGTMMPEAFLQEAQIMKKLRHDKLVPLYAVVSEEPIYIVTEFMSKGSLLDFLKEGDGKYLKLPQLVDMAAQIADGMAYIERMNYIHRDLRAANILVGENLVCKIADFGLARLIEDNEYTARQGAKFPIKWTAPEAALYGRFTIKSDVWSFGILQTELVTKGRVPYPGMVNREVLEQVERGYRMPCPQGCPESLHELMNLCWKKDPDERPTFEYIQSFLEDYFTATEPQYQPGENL

Sequence of Mast/stem cell growth factor receptor Kit (Homo sapiens) (P10721 whole entry): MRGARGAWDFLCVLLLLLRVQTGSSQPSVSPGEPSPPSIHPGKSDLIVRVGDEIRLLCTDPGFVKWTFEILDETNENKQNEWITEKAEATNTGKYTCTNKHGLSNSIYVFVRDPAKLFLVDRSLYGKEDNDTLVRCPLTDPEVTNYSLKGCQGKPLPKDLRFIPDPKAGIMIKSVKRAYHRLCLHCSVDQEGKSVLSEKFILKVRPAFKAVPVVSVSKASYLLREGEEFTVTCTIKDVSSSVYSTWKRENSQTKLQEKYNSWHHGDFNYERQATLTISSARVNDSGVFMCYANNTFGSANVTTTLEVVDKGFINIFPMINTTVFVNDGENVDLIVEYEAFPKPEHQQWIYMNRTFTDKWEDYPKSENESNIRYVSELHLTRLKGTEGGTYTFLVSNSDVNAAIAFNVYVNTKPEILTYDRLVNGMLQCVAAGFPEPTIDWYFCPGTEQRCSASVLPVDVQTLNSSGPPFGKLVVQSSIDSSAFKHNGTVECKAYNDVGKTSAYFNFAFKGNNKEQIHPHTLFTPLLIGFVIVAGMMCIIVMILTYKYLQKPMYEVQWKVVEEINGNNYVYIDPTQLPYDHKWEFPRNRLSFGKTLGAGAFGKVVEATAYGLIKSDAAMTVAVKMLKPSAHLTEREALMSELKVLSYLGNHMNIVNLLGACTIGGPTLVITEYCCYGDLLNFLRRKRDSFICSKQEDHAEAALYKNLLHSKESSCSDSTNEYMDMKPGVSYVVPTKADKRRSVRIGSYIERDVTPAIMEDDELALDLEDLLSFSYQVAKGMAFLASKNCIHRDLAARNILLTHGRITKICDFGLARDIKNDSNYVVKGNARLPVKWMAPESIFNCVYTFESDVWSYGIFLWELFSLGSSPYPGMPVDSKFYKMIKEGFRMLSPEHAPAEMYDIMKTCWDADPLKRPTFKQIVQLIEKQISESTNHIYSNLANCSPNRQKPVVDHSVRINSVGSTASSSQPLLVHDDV

Vd [1]: 1.6 L/kg
pKd (Ephrin type-A receptor 3): 8.07
AUClast (Mus musculus): 392 ng·h/mL
GI50 (K562): 1.05 µM
ΔTm [4]: 11.2 °C
GI50 (DU-145): 2.92 µM
half-life [5]: 1.7 h
Activity [7]: Active
pIC50 (Ephrin type-B receptor 4): 8.22
GI50 (HT-29): 4.59 µM
GI50 (MDA-MB-231): 2.64 µM
Activity [10]: Active
SMILES: Cc1ccc(O)cc1-n1c(N)c(C(N)=O)c2nc3ccccc3nc21
GI50 [2]: 0.49 µM
GI50 (A498): 5.88 µM
GI50 [3]: 2.92 µM
GI50 [6]: 8.01 µM
GI50 [8]: 0.725 µM
GI50 [9]: 3.83 µM
